In the library only some 4.9% were active in any assay of this set; here they are far more common.
NPY Y2 blocker: blocks the human neuropeptide Y Y2 receptor | NPY-Y2 expressing cells, antagonist mode | inhibition, % at 2.7 µM | actives 0.99% (n = 140,000); in the data active = inhibition above about 17%;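 note: 0% = vehicle with agonist challenge and 100% = reference antagonist with challenge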
RAM network inh: yeast RAM network inhibition | S. cerevisiae dse1pr::URA3 reporter, 5-FOA growth OD615, 2 d; analog-sensitive cbk1-as2 kinase mutant strain | inhibition, % at 50 µM | actives 1.8% (n = 190,000) | AID 868;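 active = inhibition above a set limit, 3 SD over mean compound inhibition, cut at about 8.4% in these data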;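 note: 0% = DMSO-only wells with no growth and 100% = 10 µM 1-NA-PP1 full growth; inhibition rescues growth on 5-FOA so higher OD means more RAM inhibition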
NPY1 pot ag: potentiators or agonists of human neuropeptide Y receptor Y1. P25929. NPY-Y1 expressing cells, potentiator/agonist activation. activation, % at 3.6 µM. actives 0.37% (n = 220,000). AID 1304; in the data active = activation above about 33%, passing the limit was not always enough;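 note: cells stimulated with NPY at EC10 then isoproterenol at EC100; 0% = low agonist plus stimulus and 100% = saturating agonist plus stimulus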
Target sequence (P25929 whole entry, looked up): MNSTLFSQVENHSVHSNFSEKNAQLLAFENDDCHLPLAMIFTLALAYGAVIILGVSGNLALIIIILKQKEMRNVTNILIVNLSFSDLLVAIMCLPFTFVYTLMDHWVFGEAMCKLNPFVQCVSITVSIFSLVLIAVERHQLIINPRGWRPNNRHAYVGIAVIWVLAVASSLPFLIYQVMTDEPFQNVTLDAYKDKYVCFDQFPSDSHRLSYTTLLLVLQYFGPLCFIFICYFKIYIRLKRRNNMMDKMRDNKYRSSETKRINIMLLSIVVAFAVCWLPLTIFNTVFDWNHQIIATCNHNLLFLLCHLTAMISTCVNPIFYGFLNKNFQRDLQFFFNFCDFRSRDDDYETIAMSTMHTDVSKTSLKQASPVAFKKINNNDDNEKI
NPY-Y1 antag: antagonists of human neuropeptide Y receptor Y1; HEK293-CNG Y1 cells, membrane potential fluorescence; NPY at EC95, then isoproterenol; inhibition, % at 3.6 µM; AID 1040; actives 1% (n = 200,000);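 active = inhibition above the campaign mean inhibition of all tested compounds plus 3 SD, cut at about 20% in these data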;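 note: 0% = DMSO wells given NPY plus isoproterenol and 100% = isoproterenol alone without NPY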
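Material: HEK293 Y1/CNG channel cell line; also added: NPY (25 nM), isoproterenol (1 µM), Ro 20-1724 (25 µM); doses: one concentration, 3.6 µM, in 0.4% DMSO; schedule: compound incubation 1 h at room temperature, readout 45 min post-stimulation; technique: membrane potential fluorescence; measure: fluorescence ratio normalized to % inhibition between controls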
WT yeast gro inh: growth inhibition of WT yeast, mitochondrial fusion screen | mitochondrial fusion phenotypic screen, WT strain | inhibition, % at 10 µM | actives 2.1% (n = 190,000) | AID 1362; in the data active = inhibition above about 58%; tested in S. cerevisiae
NPY2 pot ag: human NPY-Y2 potentiation or agonism, primary screen; P49146; cells expressing NPY-Y2, potentiator/agonist read-out; activation, % at 3.6 µM; actives 0.45% (n = 220,000); in the data active = activation above about 27%;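 note: cells stimulated with NPY near EC25 plus isoproterenol at EC100; 0% = vehicle plus submaximal agonist and 100% = vehicle plus saturating agonist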
* = called active by the depositor.

Screening O=C(CSCc1ccc([N+](=O)[O-])cc1)Nc1ccc(S(=O)(=O)N2CCCCCC2)cc1 returned NPY Y2 blocker 1, RAM network inh 10*, NPY1 pot ag 12, NPY-Y1 antag -4, WT yeast gro inh 37 and NPY2 pot ag 12.
`O=c1c2ccccc2cnn1-c1nc2ccccc2[nH]1` gave RAM network inh 1, NPY1 pot ag 6, NPY-Y1 antag 5, WT yeast gro inh 86* and NPY2 pot ag 4.
`CCOc1ccccc1OCC(=O)Nc1ccc(S(=O)(=O)N(C)C)cc1` gave NPY Y2 blocker 2, RAM network inh 1, NPY1 pot ag -10, NPY-Y1 antag -11, WT yeast gro inh 69* and NPY2 pot ag 5.
For S=C(NCCc1ccccc1)Nc1ccc(Cl)cc1 the results were NPY Y2 blocker -1, RAM network inh 0, NPY1 pot ag -1, NPY-Y1 antag 1, WT yeast gro inh 30 and NPY2 pot ag 4.
For Oc1ccc(Cl)cc1CNc1ccc(Br)cn1 the results were NPY Y2 blocker -3, RAM network inh 1, NPY1 pot ag 16, NPY-Y1 antag -1, WT yeast gro inh 10 and NPY2 pot ag 7.
`O=C(Nc1cccc(Cl)c1N1CCCC1)c1ccc(Br)o1` gave NPY Y2 blocker 33*, RAM network inh 2, NPY1 pot ag -79, NPY-Y1 antag 33*, WT yeast gro inh 68* and NPY2 pot ag -32.
`C/C(=N\NC(=O)COc1ccccc1-c1ccccc1)c1ccccn1` gave RAM network inh 1, NPY1 pot ag -14, NPY-Y1 antag 2, WT yeast gro inh 72* and NPY2 pot ag -8.
`O=C(c1cc2c(s1)-c1ccccc1OC2)N1CCN(c2ccccc2)CC1` gave NPY Y2 blocker 11, RAM network inh 4, NPY1 pot ag -26, NPY-Y1 antag 11, WT yeast gro inh 36 and NPY2 pot ag -16.
For CC(=O)Nc1ccc(Oc2nc(-c3ccccn3)nc3ccccc23)cc1 the results were NPY1 pot ag -13 and NPY2 pot ag 7.
`Nc1cc2nn(-c3ccccc3)nc2cc1Cl` gave RAM network inh 4, NPY1 pot ag -2, NPY-Y1 antag 3, WT yeast gro inh 6 and NPY2 pot ag -12.
CCC(C)NC(=O)C(NS(=O)(=O)c1cccc2nsnc12)c1ccccc1 (configuration not stated) was read as NPY Y2 blocker 2, RAM network inh 0, NPY1 pot ag 11, NPY-Y1 antag -2, WT yeast gro inh 13 and NPY2 pot ag 18.
CC1=C(C#N)C(c2ccoc2)C(C(=O)OCc2ccccc2)=C(N)S1 (configuration not stated) was read as NPY Y2 blocker 1, RAM network inh -1, NPY1 pot ag -22, NPY-Y1 antag -2, WT yeast gro inh -5 and NPY2 pot ag -3.
For CC1CCCCN1C(=O)CSCC(=O)Nc1nc(-c2cccs2)cs1 (configuration not stated) the results were NPY Y2 blocker 4, RAM network inh 1, NPY1 pot ag 1, NPY-Y1 antag 0, WT yeast gro inh -7 and NPY2 pot ag -10.
Screening Cc1cc(Cl)ccc1OC(C)C(=O)N1CCCN(C(=O)C(C)Oc2ccc(Cl)cc2C)CC1 (configuration not stated) returned NPY Y2 blocker 17, RAM network inh 4, NPY1 pot ag 14, NPY-Y1 antag 6, WT yeast gro inh 60* and NPY2 pot ag 5.
For CCC(=O)n1nc(NCc2ccccc2OC)nc1NCc1ccccc1OC the results were NPY Y2 blocker 0, RAM network inh 9.2*, NPY1 pot ag -31, NPY-Y1 antag 13, WT yeast gro inh 14 and NPY2 pot ag 3.
For CC1CCCCN1C/C=C/c1ccccc1[N+](=O)[O-] (configuration not stated) the results were NPY Y2 blocker 0, RAM network inh -1, NPY1 pot ag 11, NPY-Y1 antag 2, WT yeast gro inh -16 and NPY2 pot ag -4.
Screening O=C(COc1ccc(Br)cc1Cl)NC(=O)NCc1ccccc1 returned NPY Y2 blocker 5, RAM network inh 8.8*, NPY1 pot ag -3, NPY-Y1 antag -4, WT yeast gro inh 3 and NPY2 pot ag -2.
For Cc1ccccc1Nc1nc(N)nc(COC(=O)c2cccc(S(=O)(=O)N(C)c3ccccc3)c2)n1 the results were NPY Y2 blocker 5, RAM network inh 3, NPY1 pot ag 6, NPY-Y1 antag 3, WT yeast gro inh 24 and NPY2 pot ag 11.
S=c1[nH]nc(-c2cccc(Cl)c2)n1Cc1ccccc1 was read as NPY Y2 blocker 4, RAM network inh 3, NPY1 pot ag 8, NPY-Y1 antag 6, WT yeast gro inh 0 and NPY2 pot ag 0.
c1ccc(-c2nnc(CSc3nnc(-c4ccncc4)n3Cc3ccco3)o2)cc1 was read as NPY Y2 blocker -2, RAM network inh 0, NPY1 pot ag -11, NPY-Y1 antag 4, WT yeast gro inh 82* and NPY2 pot ag 0.
`COCCN(C(=S)Nc1cccc(C)c1)C(C)c1cccs1` (configuration not stated) gave NPY Y2 blocker 5, RAM network inh 1, NPY1 pot ag 2, NPY-Y1 antag 4, WT yeast gro inh 59* and NPY2 pot ag -3.
CN(C)c1ncc(S(=O)(=O)c2ccc(Cl)cc2)c(-c2ccc(Cl)cc2Cl)n1 was read as NPY Y2 blocker 4, RAM network inh 7, NPY1 pot ag -11, NPY-Y1 antag 5, WT yeast gro inh 66* and NPY2 pot ag 0.
COCc1ccc(CN2CCc3c([nH]c4ccccc34)C2C(C)(C)C)o1 (configuration not stated) was read as RAM network inh -1, NPY1 pot ag -6, NPY-Y1 antag 1, WT yeast gro inh -4 and NPY2 pot ag -7.
CCc1cc(-c2n[nH]c(=S)n2Cc2ccccc2)cs1 was read as NPY Y2 blocker 8, RAM network inh 3, NPY1 pot ag -5, NPY-Y1 antag 4, WT yeast gro inh 65* and NPY2 pot ag -8.
For Cc1ccccc1CSc1nnc(-c2cccs2)n1Cc1ccco1 the results were NPY Y2 blocker 24*, RAM network inh 2, NPY1 pot ag -4, NPY-Y1 antag 23*, WT yeast gro inh 25 and NPY2 pot ag -7.
For COc1ccc(/C=C2\N=C(c3ccccc3)N(c3ccc(C(=O)O)cc3)C2=O)cc1OC the results were NPY1 pot ag -9 and NPY2 pot ag -55.
For CCn1cc(CNCc2c(C(=O)N3CCCCC3)nc3c(C)cccn23)cn1 the results were RAM network inh 2, NPY1 pot ag -16, NPY-Y1 antag 21*, WT yeast gro inh -4 and NPY2 pot ag -10.
Cc1c(Cl)cccc1NC(=S)NCCc1ccc(C(F)(F)F)cc1 was read as RAM network inh 1, NPY1 pot ag 2, NPY-Y1 antag 2, WT yeast gro inh 81* and NPY2 pot ag -11.
